Data set [1] has as its system Mus musculus. The experiment in a line: Anticonvulsant activity in Kunming mouse assessed as protection against maximal electroshock-induced seizure at 300 mg/kg, ip. It is filed as functional, organism-based. Details: dose 300 mg/kg. In outline:
(§1)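 Mice held on a 12-h light/dark cycle at 23 ± 2 °C with free food and water. Compounds were given ip as suspensions in aqueous Tween 80 (3% v/v, 0.9% NaCl) at 0.05 mL/20 g body weight. The maximal electroshock test was scored as number of animals protected over number tested.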

The test system of data set [2] is Mus musculus. In words: Anticonvulsant activity in Kunming mouse assessed as protection against maximal electroshock-induced seizure at 100 mg/kg, ip. The class given is functional, organism-based. Details: dose 100 mg/kg. In short, it runs like this:
as §1
In general terms: The maximal electroshock test induces tonic seizures with an electrical stimulus.

The subject of data set [3] is Mus musculus. In words: Antidepressant activity in Kunming mouse assessed as decrease in immobility time at 100 mg/kg, ip measured for last 4 mins of 6 mins test after 30 mins post dose by forced swimming test relative to control. Details: scale not given: the % may be the effect or the level left. Particulars: route intraperitoneal. It is filed as functional. In short, it runs like this: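 Mice were dosed ip with compounds at 100 mg/kg, suspended in 3% Tween 80 in 0.9% NaCl (0.05 mL/20 g); controls got 3% aqueous Tween 80. After 30 min each mouse was placed in a water-filled cylinder (water depth 10 cm, 23–25 °C) for 6 min. Upright floating with only slight movements was scored as immobility, timed over the last 4 min. Mean ± S.E.M., n = 8.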

Data set [4] deals with Mus musculus. In words: Anticonvulsant activity in Kunming mouse assessed as protection against maximal electroshock-induced seizure at 30 mg/kg, ip. Details: dose 30 mg/kg. It is filed as functional, organism-based. In short, it runs like this:
as §1

Data set [5] relates to Mus musculus. In words: Toxicity in Kunming mouse assessed as increase in locomotor activity at 100 mg/kg, ip administered 60 mins prior to test measured for 3 mins by open-field test. The class given is organism-based. Details: dose 100 mg/kg, route intraperitoneal. The conditions noted are these: in vivo, 0.05 h. In short, it runs like this:
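Open-field exploratory activity was recorded for 3 min, starting 60 min after ip dosing in 3% Tween 80/0.9% NaCl vehicle. Counts were taken for locomotion (line crossings), rearing (standing on hind legs) and grooming, and compared with a vehicle control group.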

Active and inactive are the calls of the source. The rule behind the calls is not given here.

As for `Cc1ccccc1Oc1nc2ccsc2c2nnnn12`, the outcome in the data set on Mus musculus [1], with Mus musculus [2] and in the data set with Mus musculus [4] was inactive. Moreover, in the data set on Mus musculus [3], the Activity is given as 36.44%.
Regarding `Fc1ccc(Oc2nc3ccsc3c3nnnn23)cc1`, the result in the data set on Mus musculus [1], in the data set on Mus musculus [2] and with Mus musculus [4] was inactive. Besides, the Activity in the data set on Mus musculus [3] was determined as 18.18%.
Take `c1ccc(Oc2nc3ccsc3c3nnnn23)cc1`: the result in the data set on Mus musculus [2] and in the data set on Mus musculus [4] was inactive. Further, the Activity in the data set with Mus musculus [3] was 26.46%.
Turning to `COc1cccc(Oc2nc3ccsc3c3nnnn23)c1`, the outcome with Mus musculus [1], with Mus musculus [2] and in the data set on Mus musculus [4] was inactive. Besides, the Activity in the data set on Mus musculus [3] came to 37.41%.
As for `Clc1ccccc1Oc1nc2ccsc2c2nnnn12`, the outcome in the data set with Mus musculus [1], in the data set on Mus musculus [2] and in the data set with Mus musculus [4] was inactive. For the same compound, in the data set on Mus musculus [3], the Activity stood at 40.17%.
Take `FC(F)(F)c1ccc(Oc2nc3ccsc3c3nnnn23)cc1`: the outcome with Mus musculus [1], in the data set with Mus musculus [2] and in the data set with Mus musculus [4] was inactive. Also, the Activity in the data set with Mus musculus [3] is reported as 25.16%.
Consider `Clc1cccc(Oc2nc3ccsc3c3nnnn23)c1`, for which the outcome with Mus musculus [1], in the data set with Mus musculus [2] and in the data set on Mus musculus [4] was inactive. Besides, the Activity in the data set with Mus musculus [3] is 15.42%.
Regarding `Brc1ccc(Oc2nc3ccsc3c3nnnn23)cc1`, the result in the data set on Mus musculus [1] was Active. Further, the Activity with Mus musculus [3] stood at 10.06%. Also, in the data set with Mus musculus [4], the outcome was inactive.
Turning to `Cc1cccc(Oc2nc3ccsc3c3nnnn23)c1`, the outcome in the data set on Mus musculus [1], in the data set on Mus musculus [2] and in the data set with Mus musculus [4] was inactive. Besides, the Activity in the data set on Mus musculus [3] turned out to be 39.04%.
As to `COc1ccccc1Oc1nc2ccsc2c2nnnn12`, the outcome in the data set with Mus musculus [1], in the data set with Mus musculus [2] and in the data set with Mus musculus [4] was inactive. Further, in the data set with Mus musculus [3], the Activity was 26.05%.
For the compound `Clc1ccc(Oc2nc3ccsc3c3nnnn23)c(Cl)c1`, the outcome with Mus musculus [1], with Mus musculus [2] and in the data set with Mus musculus [4] was inactive. Besides, the Activity in the data set with Mus musculus [3] is given as 51.62%; with Mus musculus [5], “Non-toxic”.
For the compound `Nc1cccc(Oc2nc3ccsc3c3nnnn23)c1`, the result with Mus musculus [2] and with Mus musculus [4] was inactive. Further, the Activity with Mus musculus [3] was found to be 27.59%.
As for `Cc1ccc(Oc2nc3ccsc3c3nnnn23)cc1`, the result in the data set with Mus musculus [1], with Mus musculus [2] and in the data set with Mus musculus [4] was inactive. The Activity in the data set with Mus musculus [3] turned out to be 36.6%.
As to `Clc1ccc(Oc2nc3ccsc3c3nnnn23)cc1`, the outcome with Mus musculus [1], with Mus musculus [2] and with Mus musculus [4] was inactive. In the data set on Mus musculus [3], the Activity is listed as 35.63%.
With `CNCCC(Oc1ccc(C(F)(F)F)cc1)c1ccccc1` (stereo not drawn) [FLUOXETINE], the Activity with Mus musculus [3] is 58.09%.
Turning to `Nc1ccccc1Oc1nc2ccsc2c2nnnn12`, in the data set with Mus musculus [1], the outcome was Active. In the data set with Mus musculus [3], the Activity is listed as 22.8%. For the same compound, the result in the data set with Mus musculus [4] was inactive.
In the case of `c1cnc2c(Oc3nc4ccsc4c4nnnn34)cccc2c1`, the outcome in the data set on Mus musculus [1], in the data set on Mus musculus [2] and in the data set with Mus musculus [4] was inactive. For the same compound, the Activity with Mus musculus [3] is reported as 23.62%.
For `c1ccc2c(Oc3nc4ccsc4c4nnnn34)cccc2c1`, the result in the data set with Mus musculus [1], in the data set with Mus musculus [2] and in the data set with Mus musculus [4] was inactive. Further, the Activity in the data set with Mus musculus [3] was determined as 9.25%.
In the case of `Fc1ccccc1Oc1nc2ccsc2c2nnnn12`, the outcome with Mus musculus [1], in the data set on Mus musculus [2] and with Mus musculus [4] was inactive. Also, in the data set on Mus musculus [3], the Activity was 9.33%.
With `Fc1cccc(Oc2nc3ccsc3c3nnnn23)c1`, the result in the data set on Mus musculus [1], with Mus musculus [2] and in the data set on Mus musculus [4] was inactive. For the same compound, the Activity in the data set on Mus musculus [3] is 25.73%.
`COc1ccc(Oc2nc3ccsc3c3nnnn23)cc1`: the outcome with Mus musculus [1], with Mus musculus [2] and in the data set with Mus musculus [4] was inactive. The Activity with Mus musculus [3] is given as 46.18%.

The values are drawn from ChEMBL document CHEMBL2086227, “Synthesis and evaluation of anticonvulsant and antidepressant activities of 5-alkoxytetrazolo[1,5-c]thieno[2,3-e]pyrimidine derivatives” (Eur J Med Chem, 2012).
